Test results reported in publication PMC3754432 (Journal of the American Chemical Society, 2013).
“And” between values parts separate entries of the source, which are not always exact repeats. Identical values can stand only once.

Legend:
2B6 [1] = conditions: cited from earlier work
2B6 [2] = test: Maximal binding affinity for 2B6 predicted from logP; parameters: species or system human; conditions: 298 K, based solely on enthalpy of desolvation, −1.364×logP
Cytochrome P450 2B6 [3] = target: T1, Cytochrome P450 2B6 (Homo sapiens, UniProt P20813, K262R/Y226H); test: Isothermal titration calorimetry; type: binding; conditions: 25 °C
T1 sequence (P20813 with tags, fused parts or gaps Y226H/K262R limits assumed): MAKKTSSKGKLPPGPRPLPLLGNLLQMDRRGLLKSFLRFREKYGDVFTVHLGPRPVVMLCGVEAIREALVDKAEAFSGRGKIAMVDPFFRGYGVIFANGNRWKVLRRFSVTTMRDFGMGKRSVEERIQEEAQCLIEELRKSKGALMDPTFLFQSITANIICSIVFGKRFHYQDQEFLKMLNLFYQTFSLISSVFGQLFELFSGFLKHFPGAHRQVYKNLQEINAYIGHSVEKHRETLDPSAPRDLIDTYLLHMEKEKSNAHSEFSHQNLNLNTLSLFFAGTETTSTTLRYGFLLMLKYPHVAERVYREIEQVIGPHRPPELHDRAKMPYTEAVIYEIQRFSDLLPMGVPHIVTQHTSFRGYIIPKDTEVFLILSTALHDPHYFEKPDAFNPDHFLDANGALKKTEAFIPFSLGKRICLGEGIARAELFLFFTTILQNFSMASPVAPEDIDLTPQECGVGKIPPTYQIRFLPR

Cytochrome P450 2A6 [4] = target: T2, Cytochrome P450 2A6 (Homo sapiens, UniProt P11509); test: Isothermal titration calorimetry; type: binding; conditions: 25 °C
T2 sequence (P11509 with tags, fused parts or gaps limits assumed): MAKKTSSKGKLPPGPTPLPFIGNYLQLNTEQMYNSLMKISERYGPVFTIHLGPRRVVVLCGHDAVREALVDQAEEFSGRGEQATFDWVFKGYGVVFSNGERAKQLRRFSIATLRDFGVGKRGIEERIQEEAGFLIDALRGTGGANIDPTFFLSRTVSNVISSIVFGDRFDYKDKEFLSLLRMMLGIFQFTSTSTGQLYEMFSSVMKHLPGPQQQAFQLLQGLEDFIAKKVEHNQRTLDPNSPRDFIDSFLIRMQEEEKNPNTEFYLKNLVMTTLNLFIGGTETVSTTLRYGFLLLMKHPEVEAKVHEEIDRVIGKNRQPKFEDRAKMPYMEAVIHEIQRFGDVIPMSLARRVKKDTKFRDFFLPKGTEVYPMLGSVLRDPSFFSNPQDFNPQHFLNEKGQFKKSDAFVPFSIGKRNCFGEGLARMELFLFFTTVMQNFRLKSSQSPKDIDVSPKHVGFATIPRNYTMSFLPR

Cytochrome P450 2A6 [5] = target: T2, Cytochrome P450 2A6; test: Spectral binding titration; conditions: read-out: Ks (spectral dissociation constant), 25 °C, mean (SD)
Cytochrome P450 2B6 [6] = target: T1, Cytochrome P450 2B6; test: Spectral binding titration; conditions: for Kd: mean (SD)
In short: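 Human 2B6 (Y226H/K262R), co-expressed with GroEL/ES in E. coli JM109 and purified by Ni-NTA then CM-Sepharose; P450 quantified by reduced CO difference spectra. Titrated at 25 °C with stirring in 50 mM K-phosphate pH 7.4, 500 mM NaCl, 1 mM EDTA, 1 mM TCEP. Ligand was added from acetone (<1% final) and 350–700 nm spectra were recorded. High-spin fraction was derived by PCA against spin-state standards. KS came from a tight-binding fit, or a Hill fit for one ligand.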

Q: Which “change in the fraction of high-spin P450” value (2B6 [1]) does the source give for `COC(=O)[C@H](c1ccccc1Cl)N1CCc2sccc2C1` [clopidogrel] here?
A: 2 – 4%

Q: For (+)-α-Pinene, which “maximal binding affinity predicted from logP” value (2B6 [2]) is on record?
A: ~ −6 kcal/mol

Q: And the “KD (KA^−1 from ITC)” value (Cytochrome P450 2B6 [3]; mean (SD))?
A: 0.22 (0.17) 10^−6 M

Q: What about the Kd (Cytochrome P450 2B6 [3]; ITC) of the same compound?
A: ~220 nM

Q: And the “KD (KA^−1 from ITC)” value (Cytochrome P450 2A6 [4]; mean (SD))?
A: 0.17 (0.05) 10^−6 M

Q: What about the Kd (Cytochrome P450 2A6 [4]; ITC) of the same compound?
A: ~170 nM

Q: What about the Kd (Cytochrome P450 2A6 [5]) of the same compound?
A: 34200 nM

Q: What about the Kd (Cytochrome P450 2B6 [6]; read-out: Ks (spectral dissociation constant), spectral titration, 25 °C, 2B6) of the same compound?
A: 380 nM

Q: Which “KD (KA^−1 from ITC)” value (Cytochrome P450 2B6 [3]; mean (SD)) does the source give for `CC1=CCC2C(C1)C2(C)C` (single isomer, unassigned; (+)) [(+)-3-carene] here?
A: 1.82 (0.61) 10^−6 M

Q: And the ΔG (Cytochrome P450 2B6 [3]; ITC, mean (SD))?
A: −7.5 (1.4) kcal/mol

Q: What about the ΔS (Cytochrome P450 2B6 [3]; ITC, mean (SD)) of the same compound?
A: 3.2 (2.3) cal/mol/K

Q: And the ΔH (Cytochrome P450 2B6 [3]; ITC, mean (SD) of at least three experiments)?
A: −6.3 (2.2) kcal/mol

Q: And the “spectral shift upon binding” value (Cytochrome P450 2B6 [6]; 2B6, increase at 390 nm, decrease at 417 nm)?
A: Type I spectral shift

Q: And the Kd (Cytochrome P450 2B6 [6]; read-out: Ks measured using the Hill equation giving the S50, spectral titration, 2B6, Hill equation, n=2)?
A: 1600 nM

Q: What about the “ΔFh (maximal increase in fraction of high-spin P450)” value (Cytochrome P450 2B6 [6]; spectral titration, 25 °C, 2B6) of the same compound?
A: 42.5 ± 3.4% and 42.5 (3.4) %

Q: With `Clc1ccccc1CN1CCc2sccc2C1` [ticlopidine] as the compound, how does the “change in the fraction of high-spin P450” value (2B6 [1]) read?
A: 2 – 4%
